The values that follow come from ChEMBL document CHEMBL1149161, “Design, synthesis, and biological evaluation of substituted 2-cyclohexyl-4-phenyl-1H-imidazoles: potent and selective neuropeptide Y Y5-receptor antagonists” (J Med Chem, 2004).

A short description of series [1]: Inhibition of […] binding to recombinant human chimeric NPY5/NPY1 receptor expressed in Sf9 cells. The gist of the method:
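Membranes from Sf9 cells expressing the human chimeric NPY5/NPY1 receptor, in 50 mM Tris-HCl pH 7.4 with 5 mM KCl, 120 mM NaCl, 2 mM CaCl2, 1 mM MgCl2 and 0.1% BSA. Membranes (5–50 µg) competed against 0.050 nM porcine [125I]PYY for 2 h at room temperature. Nonspecific binding was defined with 1 µM human NPY. Filtration and gamma counting followed; Ki came from a Hill fit; mean of n = 2-3 ± SEM.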

In series [2] the test system is COS-7. The series is described as follows: Percentage block at hERG Voltage-gated potassium channel (subunit Kv11.1) expressed in COS7 cells by electrophysiological whole cell assay (300 nM). The series is classed as cell-based. Particulars: Homo sapiens.
Series [3] can be described thus: Maximum plasma concentration after oral dosing in rat. Format: ADME, organism-based. Set-up: route oral. The gist of the method:
(§1)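 Sprague–Dawley rats received a single 20 mg/kg oral gavage dose in 20% vitamin E/water (n = 3). Blood was sampled from predose to 24 h. Heparinized plasma was precipitated with acetonitrile and analyzed by LC. Bioavailability was set against a 3 mg/kg iv dose (n = 2).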

A short description of series [4]: Plasma clearance of the compound. Format: ADME, organism-based. The gist of the method:
(§2)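 Sprague–Dawley rats received a single 3 mg/kg iv catheter dose in 50% PEG/water (n = 2). Blood was sampled at predose and from 5 min to 24 h. Heparinized plasma was precipitated with acetonitrile and analyzed by LC.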

A short description of series [5]: Volume of distribution at steady state. The series is classed as ADME, organism-based. Particulars: in vivo; read-out: Vss. The gist of the method: as §2
The nature of series [6]: Oral half life of the compound. Format: ADME, organism-based. Particulars: in vivo. The gist of the method:
as §1

Series [7] has as its system Rattus norvegicus. The series is described as follows: Oral bioavailability after peroral administration in rats. The series is classed as organism-based. The gist of the method:
as §1

As to `O=C(NCCO)[C@H]1CC[C@H](c2nc(-c3cccc(C(F)(F)F)c3)c[nH]2)CC1`, in series [1], the inhibition constant Ki was 11 nM.

Turning to `CC(=O)CNC(=O)[C@H]1CC[C@H](c2nc(-c3cccc(Br)c3)c[nH]2)CC1`, in series [1], the inhibition constant (Ki) was found to be 10 nM.

In the case of `O=S(=O)(NC[C@H]1CC[C@H](c2nc(-c3cccc(C(F)(F)F)c3)c[nH]2)CC1)c1ccccc1`, the Ki in series [1] was 0.2 nM. This molecule also yielded an inhibition in series [2] of 87%.

Consider `O=C(NS(=O)(=O)c1ccccc1)[C@H]1CC[C@H](c2nc(-c3cccc(C(F)(F)F)c3)c[nH]2)CC1`, for which, in series [1], the Ki worked out at 31 nM.

`CC(=O)NNC(=O)[C@H]1CC[C@H](c2nc(-c3cccc(C(F)(F)F)c3)c[nH]2)CC1`: the inhibition constant Ki in series [1] worked out at 1.4 nM.

Regarding `C[C@@H](O)CNC(=O)[C@H]1CC[C@H](c2nc(-c3cccc(C(F)(F)F)c3)c[nH]2)CC1`, in series [1], the inhibitory constant (Ki) is 8 nM.

As for `FC(F)(F)c1cccc(-c2c[nH]c(C3CCCCC3)n2)c1`, the inhibition constant (Ki) in series [1] was found to be 6 nM.

As for `COCCNC(=O)[C@H]1CC[C@H](c2nc(-c3cccc(C(F)(F)F)c3)c[nH]2)CC1`, in series [1], the Ki came to 99 nM.

For the molecule `CN(C[C@H]1CC[C@H](c2nc(-c3cccc(C(F)(F)F)c3)c[nH]2)CC1)S(=O)(=O)c1ccccc1`, the inhibitory constant (Ki) in series [1] is 1.3 nM. In series [2], the inhibition was 85%.

Consider `CC(C)(CO)NC(=O)[C@H]1CC[C@H](c2nc(-c3cccc(C(F)(F)F)c3)c[nH]2)CC1`, for which the peak level in series [3] (Cmax) was 714 ng/mL. In series [4], this molecule came in with a clearance of 50 mL/min/kg. Further, the Vd in series [5] turned out to be 6 L/kg. Also, in series [6], the half-life is 780 min. Besides, the inhibition constant Ki in series [1] was determined as 2.8 nM. This molecule yielded a bioavailability in series [7] of 36%.

As to `FC(F)(F)c1cccc(-c2c[nH]c(-c3ccccc3)n2)c1`, the Ki in series [1] came out at 2.5 nM.

Take `NCCNC(=O)[C@H]1CC[C@H](c2nc(-c3cccc(C(F)(F)F)c3)c[nH]2)CC1`: the Ki in series [1] was determined as 915 nM.

Regarding `O=C(NCCCO)[C@H]1CC[C@H](c2nc(-c3cccc(C(F)(F)F)c3)c[nH]2)CC1`, the Ki in series [1] came out at 185 nM.

With `C[C@H](O)CNC(=O)[C@H]1CC[C@H](c2nc(-c3cccc(C(F)(F)F)c3)c[nH]2)CC1`, in series [1], the Ki was found to be 31 nM.
